We go through eleven compounds from ChEMBL document CHEMBL1132422, “Synthesis and evaluation of 2-amino-9-(1, 3-dihydroxy-2-propoxymethyl)- 6-fluoropurine mono- and diesters as potential prodrugs of ganciclovir” (J Med Chem, 1999).

Data set [1] can be described thus: Compound was tested for solubility in water at 25 degree C. It is filed as ADME. The settings on record: read-out: S. The essentials:
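Saturated aqueous solution of compound; UV absorbance at 245 nm compared against a standard curve to give solubility.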

Data set [2] in a line: Compound was tested for its half life period at pH 6.0 using Sodium phosphate buffer. It is filed as ADME. An outline of the steps:
(§1)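 Compound incubated in buffer (HCl/NaCl at pH 1.2; sodium phosphate at pH 6.0, 7.4, 8.0), sampled and analysed by C18 reversed-phase HPLC. Gradient: 10 min 100% 0.1% phosphoric acid, 25 min linear to 45% of 80% MeCN/0.1% phosphoric acid, then 4 min isocratic, at 1 mL/min. UV detection at 245 nm. Half-life derived from remaining parent compound.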

Another data set deals with Rattus norvegicus. As to the kind of experiment: Total amount of Ganciclovir recovered in the urine over a 48 hr period after an oral dose of 0.1 mmol/kg to male SD rat. It is filed as functional. The essentials: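 Single oral dose of 0.1 mmol/kg given to two male Sprague-Dawley rats (200-250 g). Urine collected for 48 h in metabolic cages, and total ganciclovir measured by C18 reversed-phase HPLC.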

Data set [3] can be described thus: Compound was tested for its half life period at pH 7.4 using Sodium phosphate buffer. Format: ADME. An outline of the steps:
as §1

Data set [4] is described as follows: Compound was tested for its half life period at pH 1.2 using HCl/NaCl buffer. Format: ADME. An outline of the steps: as §1
In another data set the test system is Human betaherpesvirus 5. As to the kind of experiment: In vitro antiviral (HCMV-AD169) activity of the compound (Concentration required to reduce 50% of the plaques) determined by plaque reduction assay. Format: functional, cell-based. The settings on record: Human betaherpesvirus 5, AD169, HEL 299. The essentials: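 Confluent cells infected with about 50 PFU HCMV AD-169 per well, 1 h adsorption at 37 °C, 5% CO2. Inoculum replaced with EMEM containing 2% FBS, 1% methyl cellulose and compound at various concentrations. After 10 days, plaques fixed in methanol, stained with crystal violet and counted. EC50 from probit dose-response; quadruplicate, repeated twice.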
(In general: Plaque reduction counts the foci of infection that form in a cell layer.)

A further data set concerns HEL 299. As to the kind of experiment: In vitro cytotoxicity of the compound (Concentration required to reduce OD value by 50%) in human embryonic lung fibroblast(HEL 299) cells determined by MTT assay. Format: functional. The essentials:
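HEL 299 cells seeded at 1 × 10^4 cells/well in EMEM and grown 24 h, then exposed to compound at various concentrations for 4 days at 37 °C, 5% CO2. MTT added for 4 h, formazan dissolved in DMSO, OD read at 540 nm. CC50 from probit dose-response; quadruplicate, repeated twice.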

A short description of data set [5]: Compound was tested for its half life period at pH 8.0 using Sodium phosphate buffer. It is filed as ADME. The essentials:
as §1

Structures are written as SMILES. ≈ marks a conversion by molar mass, not a printed value.

With `CCCC(=O)OCC(COC(=O)CCC)OCn1cnc2c(F)nc(N)nc21`, the solubility in data set [1] amounted to 0.6 mg/mL (≈ 1.51 mM). Moreover, the half-life (commonly the time in which the quantity being followed falls by half) in data set [2] is 39 days; in data set [3], 264 h; in data set [4], 1.08 h; in data set [5] it was 96 h. Further, the “Ganciclovir recovered in urine over 48 h (% of dose)” value (“Ganciclovir recovered … (% of dose)” below) with Rattus norvegicus amounted to 35%. Besides, in the data set with Human betaherpesvirus 5, the EC50 (in general, the concentration at which the effect is half-maximal) was above 100 µM. For the same compound, in the data set with HEL 299, the CC50 (as a rule, the concentration giving 50% cytotoxicity) was above 100 µM.

Turning to `CC(=O)OCC(CO)OCn1cnc2c(F)nc(N)nc21` (configuration not stated), the solubility in data set [1] came to 44.4 mg/mL (≈ 148 mM). The half-life in data set [2] was 56 days; in data set [3], 336 h; in data set [4], 1.02 h; in data set [5], 168 h. For the same compound, the “Ganciclovir recovered … (% of dose)” value in the data set on Rattus norvegicus is recorded as 29%. In the data set on Human betaherpesvirus 5, the EC50 was above 100 µM. In addition, the CC50 with HEL 299 was above 100 µM.

As to `Nc1nc2c(ncn2COC(CO)CO)c(=O)[nH]1` [GANCICLOVIR], in data set [1], the solubility came out at 4.3 mg/mL (≈ 16.8 mM). Moreover, the “Ganciclovir recovered … (% of dose)” value with Rattus norvegicus is listed as 3%. In the data set with Human betaherpesvirus 5, this compound registered an EC50 of 0.63 µM. Further, the CC50 in the data set with HEL 299 is above 100 µM.

In the case of `Nc1nc(F)c2ncn(COC(CO)CO)c2n1`, in data set [1], the solubility is 11.3 mg/mL (≈ 43.9 mM). The half-life in data set [2] was 107 days; in data set [3] it was 1660 h; in data set [4] it was 1.03 h; in data set [5] it was 720 h. The “Ganciclovir recovered … (% of dose)” value in the data set with Rattus norvegicus is 8%. Further, the EC50 with Human betaherpesvirus 5 is above 100 µM. Moreover, in the data set with HEL 299, the CC50 was above 100 µM.

Regarding `CCCC(=O)OCC(CO)OCn1cnc2c(F)nc(N)nc21` (configuration not stated), the solubility in data set [1] was found to be 19.4 mg/mL (≈ 59.3 mM). Moreover, the half-life in data set [2] is 51 days; in data set [3] it was 504 h; in data set [4], 1.15 h; in data set [5], 288 h. Also, in the data set with Rattus norvegicus, the “Ganciclovir recovered … (% of dose)” value is 41%. Moreover, in the data set with Human betaherpesvirus 5, the concentration for a half-maximal effect (EC50) was above 100 µM. In the data set with HEL 299, this compound yielded a CC50 above 100 µM.

`CC(C)OCC(COC(C)C)OCn1cnc2cnc(N)nc21` [ROCICLOVIR]: the “Ganciclovir recovered … (% of dose)” value in the data set on Rattus norvegicus is listed as 14%.

On to `CC(C)C(=O)OCC(COC(=O)C(C)C)OCn1cnc2c(F)nc(N)nc21`, for which the solubility in data set [1] is 0.4 mg/mL (≈ 1.01 mM). Moreover, the half-life in data set [2] was 29 days; in data set [3] it was 168 h; in data set [4], 1.23 h; in data set [5] it was 120 h. Also, the “Ganciclovir recovered … (% of dose)” value in the data set on Rattus norvegicus is listed as 42%. The compound further came in with an EC50 with Human betaherpesvirus 5 above 100 µM. For the same compound, the CC50 with HEL 299 is above 100 µM.

In the case of `CC(C)C(=O)OCC(CO)OCn1cnc2c(F)nc(N)nc21` (configuration not stated), the solubility in data set [1] is 5.7 mg/mL (≈ 17.4 mM). Moreover, the half-life is 56 days in data set [2], 768 h in data set [3], 1.08 h in data set [4] and 336 h in data set [5]. For the same compound, the “Ganciclovir recovered … (% of dose)” value with Rattus norvegicus is given as 45%. In addition, the EC50 in the data set on Human betaherpesvirus 5 is above 100 µM. The same compound displayed a CC50 with HEL 299 above 100 µM.

For `CCC(=O)OCC(COC(=O)CC)OCn1cnc2c(F)nc(N)nc21`, in data set [1], the solubility came out at 0.7 mg/mL (≈ 1.9 mM). In addition, the half-life in data set [2] is 35 days; in data set [3], 168 h; in data set [4] it was 1.38 h; in data set [5] it was 48 h. In addition, the “Ganciclovir recovered … (% of dose)” value with Rattus norvegicus worked out at 35%. Further, the EC50 in the data set with Human betaherpesvirus 5 was above 100 µM. In addition, the CC50 in the data set on HEL 299 is above 100 µM.

Take `CCC(=O)OCC(CO)OCn1cnc2c(F)nc(N)nc21` (configuration not stated): the solubility in data set [1] was 19 mg/mL (≈ 60.6 mM). Also, the half-life in data set [2] is 37 days; in data set [3] it was 408 h; in data set [4] it was 1 h; in data set [5], 168 h. This compound also registered a Dose with Rattus norvegicus of 39%. For the same compound, the EC50 in the data set on Human betaherpesvirus 5 was above 100 µM. This compound also showed a CC50 in the data set on HEL 299 above 100 µM.

As for `CC(=O)OCC(COC(C)=O)OCn1cnc2c(F)nc(N)nc21`, in data set [1], the solubility was found to be 4.2 mg/mL (≈ 12.3 mM). For the same compound, the half-life is 30 days in data set [2], 192 h in data set [3], 1.03 h in data set [4] and 72 h in data set [5]. The “Ganciclovir recovered … (% of dose)” value with Rattus norvegicus came to 41%. In the data set with Human betaherpesvirus 5, the EC50 is above 100 µM. The compound also came in with a CC50 in the data set on HEL 299 above 100 µM.
